According to ChEMBL document CHEMBL3414437, “Synthesis of CDDO-amino acid-nitric oxide donor trihybrids as potential antitumor agents against both drug-sensitive and drug-resistant colon cancer” (J Med Chem, 2015):
Activity calls are given as the source filed them. The calls are words filed in the database; no cut-off is given here.

Assays:
HCT-8 [1] = test: Inhibition of HIF-1alpha protein expression in FU-resistant human HCT8 cells at 0.25 to 1 uM incubated for 24 hrs by Western blotting method; type: functional, cell-based
Method in brief: (§1)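 Cells (1 x 10^6) grown 24 h in 6 cm dishes, then exposed in duplicate for 24 h to 0.25, 0.5 or 1 µM compound, with or without PTIO. Lysates (20 µg/lane) were run on 7.5% SDS-PAGE, blotted to PVDF and blocked in 5% milk. HRP secondaries with ECL detection; bands quantified by densitometry against β-actin or GAPDH. Three separate experiments, mean ± SD.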

HCT-8 [2] = test: Antiproliferative activity against human HCT8 cells assessed as inhibition of cell proliferation at 0.25 uM after 24 hrs by MTT assay; type: functional, cell-based
Mus musculus [3] = test: Toxicity in male ICR mouse assessed as body weight level at 2.38 x 10^3 umol/kg administered as single dose via oral gavage measured on day 14 post treatment (reference value: 19.5 +/- 0.85 g); type: organism-based; settings: in vivo
Mus musculus [4] = test: Toxicity in ICR mouse assessed as abnormality in drinking behavior at 0.60 x 10^3 to 2.38 x 10^3 umol/kg administered as single dose via oral gavage measured up to 14 days post treatment; type: organism-based; settings: in vivo, 336 h
Method in brief: (§2)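 Adult ICR mice of either sex were randomised and given a single oral gavage dose of 500, 1000, 1500 or 2000 mg/kg in cremophor-EL/DMSO/PBS (1:1:8). Survival, behaviour, water and food intake, body weight and activity were monitored for up to 14 days. Body weights were taken on days 0, 7 and 14.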

Mus musculus [5] = test: Toxicity in nude BALB/c mouse xenografted with FU-resistant human HCT8 cells assessed as abnormal weight changes in lung at 17.8 to 35.7 umol/kg administered as via oral gavage daily for 21 days; type: organism-based, HCT-8; settings: in vivo, 504 h
Method in brief: (§3)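 Male BALB/c nude mice, 6-8 weeks old, inoculated s.c. in right flank with HCT-8/5-FU cells (2 × 10^6/mouse). Once tumors reached 180-200 mm3 (9-11 days post-implantation), mice were randomized and dosed by gavage daily for 21 consecutive days in cremophor-EL/DMSO/PBS (1:1:8) (vehicle alone 0.2 mL). Body weights recorded on day 1 and day 21. Organ size, color and weights were inspected for liver, kidney, lung and heart. n = 8 per group; mean ± SD.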

HCT-8 [6] = test: Antiproliferative activity against human HCT8 cells assessed as inhibition of cell proliferation at 0.25 uM dosed 1 hr after NO scavenger carboxy-PTIO treatment and measured after 24 hrs by MTT assay; type: functional
Mus musculus [7] = test: Toxicity in female ICR mouse assessed as body weight level at 2.38 x 10^3 umol/kg administered as single dose via oral gavage measured on day 7 post treatment (reference value: 19.8 +/- 0.92 g); type: organism-based; settings: in vivo
HCT-8 [8] = test: Antiproliferative activity against human HCT8 cells assessed as inhibition of cell proliferation at 0.125 to 0.5 uM incubated for 72 hrs after 24 hrs of pre-treatment with 0.75 uM and 1 .5 uM pepT1 substrate Gly-Sar by MTT assay; type: functional, cell-based
Method in brief: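 Cells pretreated with or without Gly-Sar (0.75 or 1.5 µM) for 24 h, then given a range of compound concentrations for 72 h. Proliferation inhibition measured by MTT.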

Mus musculus [9] = test: Toxicity in nude BALB/c mouse xenografted with FU-resistant human HCT8 cells assessed as abnormal color changes in kidney at 17.8 to 35.7 umol/kg administered as via oral gavage daily for 21 days; type: organism-based, HCT-8; settings: in vivo, 504 h
Method in brief: (§4)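 Male BALB/c nude mice aged 6-8 weeks, implanted s.c. in the right flank with HCT-8/5-FU cells (2 × 10^6). Once tumors reached 180-200 mm3 (days 9-11), randomized to daily gavage for 21 days in cremophor-EL/DMSO/PBS (1:1:8), 0.2 mL. At the end, liver, kidney, lung and heart checked for size, colour and weight. n = 8 per group.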

HCT-8 [10] = test: Inhibition of HIF-1alpha protein expression in human HCT8 cells at 0.25 to 1 uM incubated for 24 hrs by Western blotting method; type: functional, cell-based; method in brief: as §1
Mus musculus [11] = test: Toxicity in nude BALB/c mouse xenografted with FU-resistant human HCT8 cells assessed as abnormal weight changes in heart at 17.8 to 35.7 umol/kg administered as via oral gavage daily for 21 days; type: organism-based, HCT-8; settings: in vivo, 504 h; method in brief: as §4
HCT-8 [12] = test: Induction of nitric oxide release in 5-FU resistant human HCT8 cells at 150 uM incubated for 150 mins after 150 mins of pre-treatment with 0.75 uM to 192 uM pepT1 substrate Gly-Sar by Griess assay; type: functional, cell-based
Method in brief: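 Cells pretreated with Gly-Sar (0.75–192 µM, nine levels) for 150 min, then given compound at 150 µM for 150 min. Intracellular nitrite in lysates measured with Griess reagent (10 min, 37 °C, 540 nm) against a sodium nitrite standard curve. Mean ± SD of three experiments.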

Mus musculus [13] = test: Toxicity in ICR mouse assessed as mouse mortality incidence at 0.60 x 10^3 to 2.38 x 10^3 umol/kg administered as single dose via oral gavage measured up to 14 days post treatment; type: organism-based; settings: in vivo, 336 h; method in brief: as §2
HCT-8 [14] = test: Antiproliferative activity against 5-FU resistant human HCT8 cells assessed as inhibition of cell proliferation at 0.25 uM after 24 hrs by MTT assay; type: functional, cell-based
[15] = Toxicity in male ICR mouse assessed as mouse mortality at 2.38 x 10^3 umol/kg administered as single dose via oral gavage measured up to 14 days post treatment; type: organism-based; settings: in vivo
Method in brief: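 Female or male adult ICR mice, 10 per sex group, were randomised and given a single oral gavage dose of 2,000 mg/kg in cremophor-EL/DMSO/PBS (1:1:8). Total mortality was recorded over days 1–14, and body weight on days 0, 7 and 14 as mean ± SD.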

[16] = Antitumor activity against FU-resistant human HCT8 cells xenografted in nude BALB/c mouse assessed as reduction in tumor weight at 59.4 umol/kg administered as via oral gavage daily for 21 days; type: functional; settings: HCT-8, po, 504 h
Method in brief: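 Male BALB/c nude mice, 6–8 weeks old, inoculated s.c. in the right flank with HCT-8/5-FU cells (2 × 10^6). Once tumors reached 180–200 mm3 (days 9–11), mice were randomized (n = 8) to daily oral gavage for 21 days in cremophor-EL/DMSO/PBS (1:1:8). Tumor volume = W2(L/2), caliper-measured every other day, blinded; tumors weighed at end.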

Mus musculus [17] = test: Toxicity in nude BALB/c mouse xenografted with FU-resistant human HCT8 cells assessed as abnormal color changes in lung at 59.4 umol/kg administered as via oral gavage daily for 21 days; type: organism-based, HCT-8; settings: in vivo, 504 h; method in brief: as §4
Mus musculus [18] = test: Toxicity in nude BALB/c mouse xenografted with FU-resistant human HCT8 cells assessed as abnormal color changes in liver at 59.4 umol/kg administered as via oral gavage daily for 21 days; type: organism-based, HCT-8; settings: in vivo, 504 h; method in brief: as §4
Mus musculus [19] = test: Toxicity in nude BALB/c mouse xenografted with FU-resistant human HCT8 cells assessed as abnormal color changes in kidney at 59.4 umol/kg administered as via oral gavage daily for 21 days; type: organism-based, HCT-8; settings: in vivo, 504 h; method in brief: as §4
Mus musculus [20] = test: Toxicity in nude BALB/c mouse xenografted with FU-resistant human HCT8 cells assessed as abnormal weight changes in liver at 59.4 umol/kg administered as via oral gavage daily for 21 days; type: organism-based, HCT-8; settings: in vivo, 504 h; method in brief: as §3
Mus musculus [21] = test: Toxicity in nude BALB/c mouse xenografted with FU-resistant human HCT8 cells assessed as abnormal weight changes in lung at 59.4 umol/kg administered as via oral gavage daily for 21 days; type: organism-based, HCT-8; settings: in vivo, 504 h; method in brief: as §3

For `CC1(C)CC[C@]2(C(=O)NCC(=O)OCC#CCOc3no[n+]([O-])c3S(=O)(=O)c3ccccc3)CC[C@]3(C)[C@H](C(=O)C=C4[C@@]5(C)C=C(C#N)C(=O)C(C)(C)[C@@H]5CC[C@]43C)[C@@H]2C1`, the inhibition (HCT-8 [1]) was “Dose-dependent effect”, the Activity (HCT-8 [2]) was “Active” and the Activity (Mus musculus [3]) was 31.9 g. For the same molecule, the Activity (Mus musculus [4]) was “Non-toxic”, the Activity (Mus musculus [5]) was “Non-toxic” and the inhibition (HCT-8 [6]) was “inactive”. The Activity (Mus musculus [7]) was 25 g, the inhibition (HCT-8 [8]) was “inactive” and the Activity (Mus musculus [9]) was “Non-toxic”. For the same molecule, the inhibition (HCT-8 [10]) was “Dose-dependent effect”, the Activity (Mus musculus [11]) was “Non-toxic” and the Activity (HCT-8 [12]) was “inactive”. For the same molecule, the Activity (Mus musculus [13]) was “Non-toxic”, the Activity (HCT-8 [14]) was “Active” and the mortality at 336 h [15] was 0%.
For `COC(=O)[C@]12CCC(C)(C)C[C@H]1[C@H]1C(=O)C=C3[C@@]4(C)C=C(C#N)C(=O)C(C)(C)[C@@H]4CC[C@@]3(C)[C@]1(C)CC2` [BARDOXOLONE METHYL], the inhibition in vivo at 59.4 µmol/kg [16] was 58.4%, the Activity (Mus musculus [17]) was “Non-toxic” and the Activity (Mus musculus [18]) was “Non-toxic”. The Activity (Mus musculus [19]) was “Non-toxic”, the Activity (Mus musculus [20]) was “Non-toxic” and the Activity (Mus musculus [21]) was “Non-toxic”.
